{
  "source": "paper PMC6198128",
  "about": "(Redox Biology, 2018)",
  "key": {"[1]": {"tested_on": "HL-60 (human promyelocytic leukemia)", "experiment": "Alamar blue cytotoxicity assay, HL-60", "format": "cell-based"}, "[2]": {"tested_on": "K-562 (human chronic myelogenous leukemia)", "experiment": "Alamar blue cytotoxicity assay, K-562", "format": "cell-based"}, "[3]": {"tested_on": "HCT116 (human colon carcinoma)", "experiment": "Alamar blue cytotoxicity assay, HCT116", "format": "cell-based"}, "[4]": {"tested_on": "MCF-7 (human breast carcinoma)", "experiment": "Alamar blue cytotoxicity assay, MCF-7", "format": "cell-based"}, "[5]": {"tested_on": "HepG2 (human hepatocellular carcinoma)", "experiment": "Alamar blue cytotoxicity assay, HepG2", "format": "cell-based"}, "[6]": {"tested_on": "HSC-3 (human oral squamous cell carcinoma)", "experiment": "Alamar blue cytotoxicity assay, HSC-3", "format": "cell-based"}, "[7]": {"tested_on": "SCC-9 (human oral squamous cell carcinoma)", "experiment": "Alamar blue cytotoxicity assay, SCC-9", "format": "cell-based"}, "[8]": {"tested_on": "B16-F10 (mouse melanoma)", "experiment": "Alamar blue cytotoxicity assay, B16-F10", "format": "cell-based"}, "[9]": {"tested_on": "PBMC (human peripheral blood mononuclear cells)", "experiment": "Alamar blue cytotoxicity assay, PBMC", "format": "cell-based", "settings": "read-out: IC50 in µM; PBMC non-cancer cells, alamar blue, 72 h"}, "[10]": {"tested_on": "HL-60 cells", "format": "cell-based, human", "settings": "HL-60, 24 and 48 h, p < 0.05; DOX 2 µM, OXA 2.5 µM"}, "[11]": {"tested_on": "HL-60 cells", "experiment": "Internucleosomal DNA fragmentation and cell cycle distribution", "format": "cell-based, human", "procedure,_shortened": "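After 24 or 48 h treatment, HL-60 cells were permeabilized and stained with propidium iodide, and DNA content was measured by flow cytometry. 10^4 events were recorded per sample with debris excluded. Sub-G0/G1 was taken as internucleosomal DNA fragmentation, alongside G0/G1, S and G2/M fractions. Doxorubicin and oxaliplatin were positive controls; ANOVA with Student–Newman–Keuls test.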"}, "[12]": {"tested_on": "HL-60 cells", "experiment": "Mitochondrial transmembrane potential", "format": "cell-based, human", "settings": "HL-60, rhodamine 123, 24 h, p < 0.05; DOX 2 µM, OXA 2.5 µM", "procedure,_shortened": "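HL-60 cells were grown in RPMI-1640 with 10% FBS, 2 mM L-glutamine and 50 µg/mL gentamycin at 37 °C, 5% CO2. After treatment, cells were loaded with rhodamine 123 (5 µg/mL) for 15 min at 37 °C in the dark and washed in saline.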"}, "[13]": {"tested_on": "ROS in HL-60 cells", "experiment": "Intracellular reactive oxygen species levels", "format": "cell-based, human", "settings": "HL-60, DCFH-DA, 1 h", "procedure,_shortened": "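Intracellular ROS in HL-60 cells was measured with 2′,7′-dichlorofluorescin diacetate after 1 and 3 h exposure to test compound. Fluorescence was read by flow cytometry, recording 10^4 events per sample with cellular debris omitted. Vehicle served as negative control; results are mean ± S.E.M., compared by ANOVA and Student–Newman–Keuls test.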"}, "[14]": {"tested_on": "calf thymus DNA (ctDNA)", "experiment": "DNA intercalation assay", "format": "binding", "settings": "cell-free, 15 µg/mL ctDNA, 1.5 µM ethidium bromide; complex 5, 10 and 20 µM; doxorubicin 10 µM", "procedure,_shortened": "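Ethidium bromide displacement from calf thymus DNA in saline: 15 µg/mL ctDNA, 1.5 µM ethidium bromide, test compound at 5, 10 and 20 µM. Vehicle (0.1% DMSO) was the negative control and doxorubicin (10 µM) the positive control. Fluorescence was read at excitation 320 nm and emission 600 nm. Lower fluorescence was taken as intercalation.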"}, "[15]": {"experiment": "Time-dependent 31P{1H} NMR stability in DMSO solution", "format": "physicochemical"}, "[16]": {"tested_on": "HL-60 cells", "experiment": "Morphological analysis", "format": "cell-based, human", "settings": "24 and 48 h, DOX 2 µM, OXA 2.5 µM", "procedure,_shortened": "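HL-60 cells were treated for 24 and 48 h, then stained with May-Grunwald-Giemsa and examined by light microscopy. In parallel, forward and side light scatter were quantified by flow cytometry, recording 10^4 events per sample with debris excluded. Vehicle was the negative control, with doxorubicin and oxaliplatin as positive controls.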"}, "[17]": {"settings": "HL-60, 1 µM, 24 h of incubation"}, "[18]": {"settings": "HL-60, 1 µM, 48 h of incubation"}, "[19]": {"settings": "HL-60, 2 µM, 24 h of incubation"}, "[20]": {"settings": "HL-60, 2 µM, 48 h of incubation"}, "[21]": {"settings": "HL-60, 4 µM, 24 h of incubation"}, "[22]": {"settings": "HL-60, 4 µM, 48 h of incubation"}},
  "data": [
    {"substance": "cis-[PtCl(PIP-OH)(PPh3)2]PF6 [CPP]", "values": [
      {"measurement": "more potent than PIP-OH", "setting": "[1]; HL-60, ratio of IC50", "value": 4.5, "unit": "fold"},
      {"measurement": "more potent than piplartine", "setting": "[1]; HL-60, ratio of IC50", "value": 7.4, "unit": "fold"},
      {"measurement": "IC50", "setting": "[1]; read-out: IC50 in µM, HL-60, alamar blue, 72 h", "value": 1.9, "unit": "µM"},
      {"measurement": "more potent than PIP-OH", "setting": "[2]; K-562, ratio of IC50", "value": 21.1, "unit": "fold"},
      {"measurement": "more potent than piplartine", "setting": "[2]; K-562, ratio of IC50", "value": 16.9, "unit": "fold"},
      {"measurement": "IC50", "setting": "[2]; read-out: IC50 in µM, K-562, alamar blue, 72 h", "value": 1.1, "unit": "µM"},
      {"measurement": "more potent than PIP-OH", "setting": "[3]; HCT116, ratio of IC50", "value": 2.4, "unit": "fold"},
      {"measurement": "more potent than piplartine", "setting": "[3]; HCT116, ratio of IC50", "value": 1.1, "unit": "fold"},
      {"measurement": "IC50", "setting": "[3]; read-out: IC50 in µM, HCT116, alamar blue, 72 h", "value": 4.8, "unit": "µM"},
      {"measurement": "more potent than PIP-OH", "setting": "[4]; MCF-7, ratio of IC50", "value": 3.6, "unit": "fold"},
      {"measurement": "more potent than piplartine", "setting": "[4]; MCF-7, ratio of IC50", "value": 1.5, "unit": "fold"},
      {"measurement": "IC50", "setting": "[4]; read-out: IC50 in µM, MCF-7, alamar blue, 72 h", "value": 6.8, "unit": "µM"},
      {"measurement": "more potent than piplartine", "setting": "[5]; HepG2, ratio of IC50", "value": 1.4, "unit": "fold"},
      {"measurement": "IC50", "setting": "[5]; read-out: IC50 in µM, HepG2, alamar blue, 72 h", "value": 4.4, "unit": "µM"},
      {"measurement": "more potent than PIP-OH", "setting": "[6]; HSC-3, ratio of IC50", "value": 1.7, "unit": "fold"},
      {"measurement": "more potent than piplartine", "setting": "[6]; HSC-3, ratio of IC50", "value": 14.1, "unit": "fold"},
      {"measurement": "IC50", "setting": "[6]; read-out: IC50 in µM, HSC-3, alamar blue, 72 h", "value": 1, "unit": "µM"},
      {"measurement": "more potent than PIP-OH", "setting": "[7]; SCC-9, ratio of IC50", "value": 3.8, "unit": "fold"},
      {"measurement": "more potent than piplartine", "setting": "[7]; SCC-9, ratio of IC50", "value": 2.7, "unit": "fold"},
      {"measurement": "IC50", "setting": "[7]; read-out: IC50 in µM, SCC-9, alamar blue, 72 h", "value": 6.2, "unit": "µM"},
      {"measurement": "more potent than PIP-OH", "setting": "[8]; B16-F10, ratio of IC50", "value": 56.9, "unit": "fold"},
      {"measurement": "more potent than piplartine", "setting": "[8]; B16-F10, ratio of IC50", "value": 9.6, "unit": "fold"},
      {"measurement": "IC50", "setting": "[8]; read-out: IC50 in µM, B16-F10, alamar blue, 72 h", "value": 1.1, "unit": "µM"},
      {"measurement": "IC50", "setting": "[9]", "value": 10.3, "unit": "µM"},
      {"measurement": "apoptotic cells (annexin V-FITC/PI)", "setting": "[10]", "value": "increasing in apoptotic cells with more pronounced effect after 48 h"},
      {"measurement": "DNA content (%) G0/G1", "setting": "[11]; [17]", "value": "32.0 ± 5.4", "unit": "%"},
      {"measurement": "DNA content (%) G2/M", "setting": "[11]; [17]", "value": "13.2 ± 2.9", "unit": "%"},
      {"measurement": "DNA content (%) S", "setting": "[11]; [17]", "value": "10.5 ± 1.8", "unit": "%"},
      {"measurement": "DNA content (%) Sub-G0/G1", "setting": "[11]; [17]", "value": "25.0 ± 1.6", "unit": "%"},
      {"measurement": "DNA content (%) G0/G1", "setting": "[11]; [18]", "value": "49.7 ± 2.2", "unit": "%"},
      {"measurement": "DNA content (%) G2/M", "setting": "[11]; [18]", "value": "14.5 ± 0.9", "unit": "%"},
      {"measurement": "DNA content (%) S", "setting": "[11]; [18]", "value": "12.3 ± 1.6", "unit": "%"},
      {"measurement": "DNA content (%) Sub-G0/G1", "setting": "[11]; [18]", "value": "19.8 ± 1.4", "unit": "%"},
      {"measurement": "DNA content (%) G0/G1", "setting": "[11]; [19]", "value": "34.3 ± 2.9", "unit": "%"},
      {"measurement": "DNA content (%) G2/M", "setting": "[11]; [19]", "value": "15.0 ± 2.5", "unit": "%"},
      {"measurement": "DNA content (%) S", "setting": "[11]; [19]", "value": "10.3 ± 1.1", "unit": "%"},
      {"measurement": "DNA content (%) Sub-G0/G1", "setting": "[11]; [19]", "value": "29.2 ± 0.9", "unit": "%"},
      {"measurement": "DNA content (%) G0/G1", "setting": "[11]; [20]", "value": "48.5 ± 3.1", "unit": "%"},
      {"measurement": "DNA content (%) G2/M", "setting": "[11]; [20]", "value": "14.1 ± 1.5", "unit": "%"},
      {"measurement": "DNA content (%) S", "setting": "[11]; [20]", "value": "14.3 ± 0.8", "unit": "%"},
      {"measurement": "DNA content (%) Sub-G0/G1", "setting": "[11]; [20]", "value": "25.8 ± 3.8", "unit": "%"},
      {"measurement": "DNA content (%) G0/G1", "setting": "[11]; [21]", "value": "26.7 ± 4.6", "unit": "%"},
      {"measurement": "DNA content (%) G2/M", "setting": "[11]; [21]", "value": "15.3 ± 2.6", "unit": "%"},
      {"measurement": "DNA content (%) S", "setting": "[11]; [21]", "value": "10.1 ± 1.4", "unit": "%"},
      {"measurement": "DNA content (%) Sub-G0/G1", "setting": "[11]; [21]", "value": "26.2 ± 4.1", "unit": "%"},
      {"measurement": "DNA content (%) G0/G1", "setting": "[11]; [22]", "value": "41.9 ± 8.6", "unit": "%"},
      {"measurement": "DNA content (%) G2/M", "setting": "[11]; [22]", "value": "12.8 ± 2.8", "unit": "%"},
      {"measurement": "DNA content (%) S", "setting": "[11]; [22]", "value": "8.0 ± 2.0", "unit": "%"},
      {"measurement": "DNA content (%) Sub-G0/G1", "setting": "[11]; [22]", "value": "27.3 ± 7.0", "unit": "%"},
      {"measurement": "mitochondrial transmembrane potential", "setting": "[12]", "value": "induced loss of the mitochondrial transmembrane potential"},
      {"measurement": "ROS levels", "setting": "[13]", "value": "caused increasing in the ROS levels"},
      {"measurement": "ethidium bromide fluorescence (displacement from ctDNA)", "setting": "[14]", "value": "did not reduce the ethidium bromide fluorescence"},
      {"measurement": "stability in solution (31P{1H} NMR)", "setting": "[15]; after 1 h of incubation", "value": "significant dissociation of PIP-OH ligand from the metal complex"},
      {"measurement": "stability in solution (31P{1H} NMR)", "setting": "[15]; after 48 h", "value": "most the PIP-OH was dissociated from the metal complex"},
      {"measurement": "cell morphology", "setting": "[16]; HL-60, May-Grunwald-Giemsa", "value": "reduction in the cell volume, chromatin condensation and fragmentation of the nuclei"},
      {"measurement": "forward light scatter (FSC)", "setting": "[16]; HL-60, flow cytometry", "value": "decrease in FSC"},
      {"measurement": "side scatter (SCC)", "setting": "[16]; HL-60, flow cytometry", "value": "transient increase in SCC"}
    ]}
  ]
}
